What was measured:
Prostaglandin E synthase = target: T1, Prostaglandin E synthase (Homo sapiens, UniProt O14684); assay: Inhibition of mPGES-1 in human IL-1beta-stimulated A549 cell microsomes assessed as reduction of PGE2 formation from PGH2 after 15 mins by RP-HPLC analysis; set-up: species or system Microsome
T1 sequence (O14684 whole entry): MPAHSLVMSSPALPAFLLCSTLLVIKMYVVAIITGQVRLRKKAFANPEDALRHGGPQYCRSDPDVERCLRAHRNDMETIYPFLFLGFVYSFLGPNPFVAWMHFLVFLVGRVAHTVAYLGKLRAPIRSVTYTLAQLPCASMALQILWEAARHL
Procedure, shortened: (§1)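 A549 cells in DMEM with 2% FCS for 16 h, induced with IL-1β (1 ng/mL) for 72 h, homogenized. Microsomal pellet (174 000 × g) diluted in 0.1 M potassium phosphate pH 7.4 with 2.5 mM glutathione, given compound or DMSO for 15 min. PGH₂ added (20 μM final), 1 min at 4 °C, stopped with FeCl₂/citric acid. PGE₂ by SPE and RP-HPLC (UV 195 nm), 11β-PGE₂ internal standard. Tested up to 10 μM; IC₅₀ reported only above 50% inhibition at 10 μM.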

[1] = target: T2, Polyunsaturated fatty acid 5-lipoxygenase (Homo sapiens, UniProt P09917); assay: Inhibition of human recombinant 5-lipoxygenase-mediated product formation from arachidonic acid after 5 to 10 mins by HPLC analysis
T2 sequence (P09917 whole entry): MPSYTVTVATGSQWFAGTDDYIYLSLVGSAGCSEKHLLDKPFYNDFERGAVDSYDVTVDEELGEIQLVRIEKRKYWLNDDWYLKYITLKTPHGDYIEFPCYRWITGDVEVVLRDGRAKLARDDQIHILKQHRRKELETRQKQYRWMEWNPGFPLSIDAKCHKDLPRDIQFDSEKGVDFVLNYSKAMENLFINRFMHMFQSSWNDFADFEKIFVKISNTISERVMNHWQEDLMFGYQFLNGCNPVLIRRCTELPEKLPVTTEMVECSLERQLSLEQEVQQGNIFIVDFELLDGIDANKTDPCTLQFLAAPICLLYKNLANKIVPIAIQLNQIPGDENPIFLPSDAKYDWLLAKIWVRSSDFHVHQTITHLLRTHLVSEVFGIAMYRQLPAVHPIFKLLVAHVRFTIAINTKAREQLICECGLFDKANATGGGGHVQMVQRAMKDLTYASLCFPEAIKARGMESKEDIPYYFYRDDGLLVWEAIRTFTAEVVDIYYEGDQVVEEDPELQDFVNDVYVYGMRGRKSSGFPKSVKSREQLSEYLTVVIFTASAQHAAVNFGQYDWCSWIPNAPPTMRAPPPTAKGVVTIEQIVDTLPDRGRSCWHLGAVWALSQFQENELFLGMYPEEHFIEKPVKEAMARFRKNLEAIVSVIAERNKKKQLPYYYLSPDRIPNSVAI
Procedure, shortened: (§2)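 Human 5-LO expressed in E. coli BL21 (pT3-5LO) at 37 °C, purified and used at once. Enzyme (0.5 μg/mL in PBS/EDTA with 1 mM ATP) preincubated with compound 5–10 min at 4 °C, prewarmed 30 s at 37 °C, started with 2 mM CaCl₂ + 20 μM AA (±1 μM 13(S)-HpODE), 10 min at 37 °C, stopped with cold methanol, products by HPLC.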

[2] = target: T3, Polyunsaturated fatty acid 5-lipoxygenase (Homo sapiens) (UniProt P09917); assay: Inhibition of human recombinant 5-lipoxygenase-mediated product formation from arachidonic acid assessed as remaining activity at 10 uM after 5 to 10 mins by HPLC analysis; procedure, shortened: as §2
T3 sequence (whole entry): T2 sequence (P09917 whole entry)

[3] = target: T2, Polyunsaturated fatty acid 5-lipoxygenase; assay: Inhibition of 5-lipoxygenase-mediated 5(S)-H(p)ETE formation in fMLP-stimulated human PMNL incubated 10 mins prior to fMLP challenge
[4] = Cytotoxicity in human polymorphonuclear leukocytes assessed as cell viability at 10 uM after 30 mins by MTT assay
[5] = target: Prostaglandin G/H synthase 1 (Ovis aries) (UniProt P05979); assay: Inhibition of ovine COX-1 mediated formation of 12-HHT from arachidonic acid assessed as remaining activity at 10 uM after 5 mins by HPLC analysis
[6] = target: Prostaglandin G/H synthase 2 (Homo sapiens) (UniProt P35354); assay: Inhibition of human recombinant COX-2 mediated formation of 12-HHT from arachidonic acid assessed as remaining activity at 10 uM after 5 mins by HPLC analysis
[7] = target: T4, Prostaglandin E synthase (Homo sapiens) (UniProt O14684); assay: Inhibition of mPGES-1 in human IL-1beta-stimulated A549 cell microsomes assessed as residual activity by measuring reduction of PGE2 formation from PGH2 at 10 uM after 15 mins by RP-HPLC analysis; conditions: Microsome; procedure, shortened: as §1
T4 sequence (whole entry): T1 sequence (O14684 whole entry)

[8] = target: T2, Polyunsaturated fatty acid 5-lipoxygenase; assay: Inhibition of 5-lipoxygenase-mediated 5(S)-H(p)ETE formation in A23187-stimulated human PMNL incubated 10 mins prior to A23187 challenge
[9] = target: T3, Polyunsaturated fatty acid 5-lipoxygenase (Homo sapiens); assay: Selectivity ratio of IC50 for human recombinant 5-lipoxygenase in cell-free system to IC50 for 5-lipoxygenase-mediated 5(S)-H(p)ETE formation in A23187-stimulated PMNL

SMILES	IC50 (Prostaglandin E synthase) [µM]	IC50 [1] [µM]	Activity [2] [%]	IC50 [3] [µM]	Activity [5] [%]	Activity [6] [%]	Activity [7] [%]	IC50 [8] [µM]	Ratio IC50 [9]	Activity [4]
CCCCC(Cc1cc(OCCc2ccccc2)ccc1OCCc1ccccc1)C(=O)O (stereo not drawn)	2.4	> 10	65.5	0.9	63.8	66.5				Non-toxic
CCCCC(Sc1nc(OCCc2ccc(OC)cc2)cc(OCCc2ccc(OC)cc2)n1)C(=O)O (stereo not drawn)	> 10	7					63.7	0.3	> 20	
CCCC/C(=C\c1cc(OCCC2CCCCC2)ccc1OCCC1CCCCC1)C(=O)O	3.4	> 10	73		76.4	123		0.8		Non-toxic
CCCCC(Cc1ccc(OCCc2ccccc2)c(OCCc2ccccc2)c1)C(=O)O (stereo not drawn)	2.7	> 10	54		95.8	86.4		6		Non-toxic
CCCCC(Sc1nc(OCCc2ccc(C(F)(F)F)cc2)cc(OCCc2ccc(C(F)(F)F)cc2)n1)C(=O)O (stereo not drawn)	1.9	2.2						0.5		
CCCCC(Sc1nc(OCCC(C)C)cc(OCCC(C)C)n1)C(=O)O (stereo not drawn)	> 10	6.8					54.5	1.2		
CCCC/C(=C\c1cc(OCc2ccc(C(F)(F)F)cc2)ccc1OCc1ccc(C(F)(F)F)cc1)C(=O)O	> 10	4.4			82.6	102	55.1	0.2		Non-toxic
CCCC/C(=C\c1cc(OCCc2ccccc2)cc(OCCc2ccccc2)c1)C(=O)O	2.8	> 10	62.7		81.4	81.4		0.7		Non-toxic
CCCCC(Sc1nc(OCCC2CCCCC2)cc(OCCC2CCCCC2)n1)C(=O)O (stereo not drawn)	2.4	9						0.8		
CCCCC(Oc1cc(OCCc2ccccc2)cc(OCCc2ccccc2)c1)C(=O)O (stereo not drawn)	3.4	> 10			71.6	92.5		0.6	> 20	Non-toxic
CCC(Sc1nc(OCCc2ccccc2)cc(OCCc2ccccc2)n1)C(=O)O (stereo not drawn)	7.3	9		2.8						
CCCCC(Cc1cccc(OCCc2ccccc2)c1OCCc1ccccc1)C(=O)O (stereo not drawn)	3.9	4.9			66.1	89.6		2.1		Non-toxic
CCCCC(Sc1nc(OCCc2ccc(C#N)cc2)cc(OCCc2ccc(C#N)cc2)n1)C(=O)O (stereo not drawn)	5.9	6.6						0.7		
O=C(O)CSc1nc(OCCc2ccccc2)cc(OCCc2ccccc2)n1	> 10	> 10	57					7.6		
CCCCC(Sc1nc(OCCC2CC2)cc(OCCC2CC2)n1)C(=O)O (stereo not drawn)	9.6	9.3						1.2		
CCCCC(Sc1nc(OCCc2ccc(C)cc2)cc(OCCc2ccc(C)cc2)n1)C(=O)O (stereo not drawn)	0.9	3.1						0.5		

Second part, led by results:

IC50 (Prostaglandin E synthase) [µM]	IC50 [1] [µM]	Activity [2] [%]	IC50 [3] [µM]	Activity [5] [%]	Activity [6] [%]	Activity [7] [%]	IC50 [8] [µM]	Ratio IC50 [9]	SMILES	Activity [4]
> 10	> 10	53.8				62.4	2.4		CCCCC(Sc1nc(OCCC2CCCCCC2)cc(OCCC2CCCCCC2)n1)C(=O)O (stereo not drawn)	
4.6	7.2			71.3	110		0.8		CCCCC(Sc1cc(OCCc2ccccc2)cc(OCCc2ccccc2)c1)C(=O)O (stereo not drawn)	Non-toxic
1.2	4.7						0.6		CCCCC(Sc1nc(OCCc2ccccc2)cc(OCCc2ccccc2)n1)C(=O)O (stereo not drawn)	
6.5	9.3						0.6		CCCCC(Sc1nc(OCCc2ccsc2)cc(OCCc2ccsc2)n1)C(=O)O (stereo not drawn)	
1.5	> 10	78.2	0.9	68	94.4				CCCC/C(=C\c1cc(OCCc2ccccc2)ccc1OCCc1ccccc1)C(=O)O	Non-toxic
3.7	2.8						0.5		CCCCC(Sc1nc(OCCc2ccc([N+](=O)[O-])cc2)cc(OCCc2ccc([N+](=O)[O-])cc2)n1)C(=O)O (stereo not drawn)	
> 10	> 10	85.6	> 10	99.1	110	90.1			CCCCC(Cc1ccc(OCCc2ccccc2)cc1OCCc1ccccc1)C(=O)O (stereo not drawn)	Non-toxic
> 10	6.8					90	4		CCCCC(Sc1nc(OCCC2CCCC2)cc(OCCC2CCCC2)n1)C(=O)O (stereo not drawn)	
3.8	5		1.8						CCCCC(Sc1nc(OCc2ccccc2)cc(OCc2ccccc2)n1)C(=O)O (stereo not drawn)	
0.9	2.2						0.7		CCCCC(Sc1nc(OCCCCc2ccccc2)cc(OCCCCc2ccccc2)n1)C(=O)O (stereo not drawn)	
3.5	> 10	55.6		81	102		0.3	> 20	CCCC/C(=C\c1cc(OCCc2ccc(C(F)(F)F)cc2)ccc1OCCc1ccc(C(F)(F)F)cc1)C(=O)O	Non-toxic
1.1	> 10	91.3	0.8	86.8	113				CCCC/C(=C\c1cccc(OCCc2ccccc2)c1OCCc1ccccc1)C(=O)O	Non-toxic
2.2	2.7						0.9		CCCCC(Sc1nc(OCCCc2ccccc2)cc(OCCCc2ccccc2)n1)C(=O)O (stereo not drawn)	
1.2	4.9		0.8						O=C(O)C(Sc1nc(OCCc2ccccc2)cc(OCCc2ccccc2)n1)c1ccccc1 (stereo not drawn)	
2.4	> 10	80.3		78.7	78.4		4.7		CCCCC(Cc1cc(OCCc2ccccc2)cc(OCCc2ccccc2)c1)C(=O)O (stereo not drawn)	Non-toxic
> 10	> 10	56.4				88.3	0.5	> 20	CCCCC(Sc1nc(OCCc2ccc(OC(F)(F)F)cc2)cc(OCCc2ccc(OC(F)(F)F)cc2)n1)C(=O)O (stereo not drawn)	
